Structures are written as SMILES. Bounds are passed on as bounds.

Data on six molecules can be found in ChEMBL document CHEMBL1129360, “Carbocyclic nucleosides as inhibitors of human tumor necrosis factor-alpha production: effects of the stereoisomers of (3-hydroxycyclopentyl)adenines” (J Med Chem, 1996).

Assay [1] is filed under the species Homo sapiens. The assay is described as follows: in vitro inhibitory activity was measured against interleukin-6 (IL-6) production. It is filed as functional, organism-based. The gist of the method: (§1)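 Human peripheral blood mononuclear cells from normal volunteers were separated by density gradient. Adherent monocyte/macrophages were kept after 1 h and lifted with RPMI-1640/0.2% EDTA/5% FCS. Compounds in PBS (0.16, 0.8, 4.0, 20.0, 100 µM) were added to the cells 15 min before LPS. Cells were incubated 18 h at 37 °C, 5% CO2. Supernatant TNF-α, IL-1β and IL-6 were measured by specific ELISA, giving IC50.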

The species named for assay [2] is Homo sapiens. The assay is described as follows: in vitro inhibitory activity was measured against interleukin-1-beta (IL1-beta) production. It counts as functional. The gist of the method:
as §1

For assay [3], the system named is Mus musculus. The assay is described as follows: Protective effects against lethal injections of D-galactosamine sensitized Lipopolysaccharide challenged (LD100) CF1 mice (100 mg/kg IP in PBS). It is filed as functional. The gist of the method: (§2)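 Female CF1 mice were fasted overnight, then given compound at 100 mg/kg ip in PBS 1 h before an ip challenge of D-galactosamine (20 mg) plus S. enteritidis LPS (15-250 ng). The LPS LD100 was set for each shipment of mice, and the challenge was at LD100 or 3× LD100. Mice were refed after challenge and survival was scored at 8 h. PBS vehicle served as control.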

Assay [4] relates to Mus musculus. The assay is described as follows: D-galactosamine sensitized mice were given 3 times the LD100 dose of LPS (100 mg/kg IP in PBS). It counts as functional. The gist of the method: as §2
The species entered for assay [5] is Homo sapiens. The assay is described as follows: In vitro inhibitory activity was measured against tumor necrosis factor-alpha production. It is filed as functional. The gist of the method: as §1

As a reminder, the IC50 is the concentration needed to halve the response being measured. On to `CC(=O)CCCCn1c(=O)c2c(ncn2C)n(C)c1=O` [PENTOXIFYLLINE], for which the results for the IC50 in the assay filed under Homo sapiens [1], in the assay filed under Homo sapiens [2] and in the assay filed under Homo sapiens [5] were more than 100 µM, more than 100 µM and 33 µM, respectively. Moreover, the Survival in the assay on Mus musculus [3] stood at 66%; with Mus musculus [4], 0%.
As to `Nc1ncnc2c1ncn2[C@@H]1CC[C@H](O)C1`, the IC50 was more than 100 µM in the assay filed under Homo sapiens [1], more than 100 µM in the assay filed under Homo sapiens [2] and 18 µM in the assay filed under Homo sapiens [5]. Also, the Survival with Mus musculus [3] was 50%; in the assay with Mus musculus [4], 0%.
With `Nc1ncnc2c1ncn2[C@@H]1CC[C@@H](O)C1`, the values for the IC50 in the assay filed under Homo sapiens [1], in the assay filed under Homo sapiens [2] and in the assay listed under Homo sapiens [5] were more than 100 µM, 76 µM and 9 µM, respectively. The Survival in the assay on Mus musculus [3] and in the assay on Mus musculus [4] was 100% each time.
Regarding `Nc1ncnc2c1ncn2[C@H]1CC[C@H](O)C1`, the IC50 in the assay listed under Homo sapiens [1] is more than 100 µM; in the assay filed under Homo sapiens [2], more than 100 µM; in the assay filed under Homo sapiens [5], 16 µM. Moreover, the figures for the Survival in the assay on Mus musculus [3] and in the assay on Mus musculus [4] were 63% and 0%, respectively.
Regarding `Nc1ncnc2c1ncn2[C@H]1CC[C@@H](O)C1`, the IC50 in the assay filed under Homo sapiens [1] was more than 100 µM; in the assay filed under Homo sapiens [2] it was more than 100 µM; in the assay filed under Homo sapiens [5], 40 µM. Moreover, the Survival in the assay with Mus musculus [3] stood at 88%; in the assay on Mus musculus [4], 0%.
Regarding `Nc1ncnc2c1ncn2[C@@H]1O[C@H](CO)[C@@H](O)[C@H]1O` [ADENOSINE], the half-maximal inhibitory concentration (IC50) in the assay listed under Homo sapiens [1] is more than 100 µM; in the assay listed under Homo sapiens [2] it was more than 100 µM; in the assay listed under Homo sapiens [5], 6 µM. Further, the Survival in the assay on Mus musculus [3] and in the assay with Mus musculus [4] was 0% each time.
